Source: ChEMBL document CHEMBL1122285, “New myocardial imaging agents: stabilization of radioiodine as a terminal vinyl iodide moiety on tellurium fatty acids” (J Med Chem, 1983)
Several values for one entry are separate records, joined by “and”; a condition that tells them apart may be missing. Equal entries are not always repeated.

Key:
Rattus norvegicus [1] = assay: Tested for distribution of radioactivity of tellurium-123 in blood of rat after 30 min of intravenous administration; type: ADME, organism-based; conditions: in vivo, 0.5 h
Method in brief: (§1)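 123mTe-labelled fatty acid (sp act ~20 mCi/mmol), ~6.8–8.4 μCi per rat, was given by lateral tail vein in 0.5 mL 6% BSA with 10% final ethanol to ether-anaesthetised Fischer 344 rats, four per time point. Tissue activity is expressed as mean % injected dose/g (range) against injectate standards.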

Rattus norvegicus [2] = assay: Tested for distribution of radioactivity of iodine 125 in thyroid of rat after 5 min of intravenous administration; type: ADME, organism-based, Thyroid gland; conditions: in vivo
Method in brief: (§2)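 Fischer 344 rats, four per time point, under ether anaesthesia. Each received ~8.6 μCi of 125I-labelled fatty acid (sp act ~20 mCi/mmol) by lateral tail vein in 0.5 mL 6% bovine serum albumin with 10% final ethanol, filtered before injection. Percent injected dose/g was calculated against injectate standards and reported as mean (range). Thyroid weight was taken as body weight × 7.5 mg/100 g.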

Rattus norvegicus [3] = assay: Tested for distribution of radioactivity of iodine 125 in liver of rat after 3 days of intravenous administration; type: ADME, organism-based; conditions: in vivo, 72 h; method in brief: as §2
Rattus norvegicus [4] = assay: Tested for distribution of radioactivity iodine 125 in heart of rat after 60 min of intravenous administration; type: ADME, organism-based; conditions: in vivo, 1 h; method in brief: as §2
Rattus norvegicus [5] = assay: Tested for distribution of radioactivity of iodine 125 in thyroid of rat after 60 min of intravenous administration; type: ADME, organism-based, Thyroid gland; conditions: in vivo, 1 h; method in brief: as §2
Rattus norvegicus [6] = assay: Tested for distribution of radioactivity iodine 125 in heart of rat after 30 min of intravenous administration (value in parentheses indicates range); type: ADME, organism-based; conditions: in vivo, 0.5 h; method in brief: as §2
Rattus norvegicus [7] = assay: Tested for distribution of radioactivity of iodine 125 in liver of rat after 2 hr of intravenous administration; type: ADME, organism-based; conditions: in vivo; method in brief: as §2
Rattus norvegicus [8] = assay: Tested for distribution of radioactivity of iodine 125 in kidney of rat after 4 hours of intravenous administration; type: ADME, organism-based; conditions: in vivo; method in brief: as §2
Rattus norvegicus [9] = assay: Tested for distribution of radioactivity of iodine 125 in blood of rat after 2 hour of intravenous administration; type: ADME, organism-based; conditions: in vivo; method in brief: as §2
Rattus norvegicus [10] = assay: Tested for distribution of radioactivity in heart of rat after 2 hours of intravenous administration; type: ADME, organism-based; conditions: in vivo; method in brief: as §2
Rattus norvegicus [11] = assay: Tested for distribution of radioactivity of iodine 125 in heart of rat after 5 min of intravenous administration; type: ADME, organism-based; conditions: in vivo; method in brief: as §2
Rattus norvegicus [12] = assay: Tested for distribution of radioactivity of iodine 125 in blood of rat after 30 min of intravenous administration; type: ADME, organism-based; conditions: in vivo, 0.5 h; method in brief: as §2
Rattus norvegicus [13] = assay: Tested for distribution of radioactivity of iodine 125 in liver of rat after 30 min of intravenous administration; type: ADME, organism-based; conditions: in vivo, 0.5 h; method in brief: as §2
Rattus norvegicus [14] = assay: Tested for distribution of radioactivity of iodine 125 in lungs of rat after 3 days of intravenous administration; type: ADME, organism-based, Lung; conditions: in vivo, 72 h; method in brief: as §2
Rattus norvegicus [15] = assay: Tested for distribution of radioactivity of tellurium-123 in kidney of rat after 60 min of intravenous administration; type: ADME, organism-based; conditions: in vivo, 1 h; method in brief: as §1
Rattus norvegicus [16] = assay: Tested for distribution of radioactivity of tellurium-123 in heart of rat after 60 min of intravenous administration; type: ADME, organism-based; conditions: in vivo, 1 h; method in brief: as §1
Rattus norvegicus [17] = assay: Tested for distribution of radioactivity of tellurium-123 in liver of rat after 30 min of intravenous administration; type: ADME, organism-based; conditions: in vivo, 0.5 h; method in brief: as §1
Rattus norvegicus [18] = assay: Tested for distribution of radioactivity of tellurium-123 in lungs of rat after 60 min of intravenous administration; type: ADME, organism-based, Lung; conditions: in vivo, 1 h; method in brief: as §1
Rattus norvegicus [19] = assay: Tested for distribution of radioactivity of tellurium-123 in blood of rat after 5 min of intravenous administration; type: ADME, organism-based; conditions: in vivo; method in brief: as §1
Rattus norvegicus [20] = assay: Tested for distribution of radioactivity of tellurium-123 in kidney of rat after 30 min of intravenous administration; type: ADME, organism-based; conditions: in vivo, 0.5 h; method in brief: as §1
Rattus norvegicus [21] = assay: Tested for distribution of radioactivity of iodine 125 in kidney of rat after 5 min of intravenous administration; type: ADME, organism-based; conditions: in vivo; method in brief: as §2
Rattus norvegicus [22] = assay: Tested for distribution of radioactivity of iodine 125 in kidney of rat after 3 days of intravenous administration; type: ADME, organism-based; conditions: in vivo, 72 h; method in brief: as §2
Rattus norvegicus [23] = assay: Tested for distribution of radioactivity of iodine 125 in lungs of rat after 5 min of intravenous administration; type: ADME, organism-based, Lung; conditions: in vivo; method in brief: as §2
Rattus norvegicus [24] = assay: Tested for distribution of radioactivity of iodine 125 in liver of rat after 4 hr of intravenous administration; type: ADME, organism-based; conditions: in vivo; method in brief: as §2
Rattus norvegicus [25] = assay: Tested for distribution of radioactivity of tellurium-123 in lungs of rat after 30 min of intravenous administration; type: ADME, organism-based, Lung; conditions: in vivo, 0.5 h; method in brief: as §1
Rattus norvegicus [26] = assay: Tested for distribution of radioactivity of iodine 125 in lungs of rat after 30 min of intravenous administration; type: ADME, organism-based, Lung; conditions: in vivo, 0.5 h; method in brief: as §2
Rattus norvegicus [27] = assay: Tested for distribution of radioactivity of tellurium-123 in kidney of rat after 5 min of intravenous administration; type: ADME, organism-based; conditions: in vivo; method in brief: as §1
Rattus norvegicus [28] = assay: Tested for distribution of radioactivity of iodine 125 in liver of rat after 60 min of intravenous administration; type: ADME, organism-based; conditions: in vivo, 1 h; method in brief: as §2
Rattus norvegicus [29] = assay: Tested for distribution of radioactivity iodine 125 in heart of rat after 4 hours of intravenous administration; type: ADME, organism-based; conditions: in vivo; method in brief: as §2
Rattus norvegicus [30] = assay: Tested for distribution of radioactivity of tellurium-123 in heart of rat after 30 min of intravenous administration; type: ADME, organism-based; conditions: in vivo, 0.5 h; method in brief: as §1
Rattus norvegicus [31] = assay: Tested for distribution of radioactivity of tellurium-123 in liver of rat after 5 min of intravenous administration; type: ADME, organism-based; conditions: in vivo; method in brief: as §1
Rattus norvegicus [32] = assay: Tested for distribution of radioactivity of iodine 125 in blood of rat after 5 min of intravenous administration; type: ADME, organism-based; conditions: in vivo; method in brief: as §2
Rattus norvegicus [33] = assay: Tested for distribution of radioactivity of iodine 125 in blood of rat after 4 hours of intravenous administration; type: ADME, organism-based; conditions: in vivo; method in brief: as §2
Rattus norvegicus [34] = assay: Tested for distribution of radioactivity of iodine 125 in kidney of rat after 2 hours of intravenous administration; type: ADME, organism-based; conditions: in vivo; method in brief: as §2
Rattus norvegicus [35] = assay: Tested for distribution of radioactivity of iodine 125 in lungs of rat after 2 hours of intravenous administration; type: ADME, organism-based, Lung; conditions: in vivo; method in brief: as §2
Rattus norvegicus [36] = assay: Tested for distribution of radioactivity of iodine 125 in thyroid of rat after 30 min of intravenous administration; type: ADME, organism-based, Thyroid gland; conditions: in vivo, 0.5 h; method in brief: as §2
Rattus norvegicus [37] = assay: Tested for distribution of radioactivity of iodine 125 in lungs of rat after 60 min of intravenous administration; type: ADME, organism-based, Lung; conditions: in vivo, 1 h; method in brief: as §2
Rattus norvegicus [38] = assay: Tested for distribution of radioactivity of iodine 125 in blood of rat after 60 min of intravenous administration; type: ADME, organism-based; conditions: in vivo, 1 h; method in brief: as §2
Rattus norvegicus [39] = assay: Tested for distribution of radioactivity of tellurium-123 in liver of rat after 60 min of intravenous administration; type: ADME, organism-based; conditions: in vivo, 1 h; method in brief: as §1
Rattus norvegicus [40] = assay: Tested for distribution of radioactivity of tellurium-123 in blood of rat after 60 min of intravenous administration; type: ADME, organism-based; conditions: in vivo, 1 h; method in brief: as §1
[41] = Tested for distribution of radioactivity of iodine 125 in kidney of rat after 60 min of intravenous administration; type: ADME; conditions: in vivo, 1 h; method in brief: as §2
Rattus norvegicus [42] = assay: Tested for distribution of radioactivity of iodine 125 in kidney of rat after 30 min of intravenous administration; type: ADME, organism-based; conditions: in vivo, 0.5 h; method in brief: as §2
Rattus norvegicus [43] = assay: Tested for distribution of radioactivity iodine 125 in heart of rat after 3 days intravenous administration; type: ADME, organism-based; conditions: in vivo, 72 h; method in brief: as §2
Rattus norvegicus [44] = assay: Tested for distribution of radioactivity of iodine 125 in blood of rat after 3 days of intravenous administration; type: ADME, organism-based; conditions: in vivo, 72 h; method in brief: as §2
Rattus norvegicus [45] = assay: Tested for distribution of radioactivity of tellurium-123 in lungs of rat after 5 min of intravenous administration; type: ADME, organism-based, Lung; conditions: in vivo; method in brief: as §1
Rattus norvegicus [46] = assay: Tested for distribution of radioactivity of iodine 125 in liver of rat after 5 min of intravenous administration; type: ADME, organism-based; conditions: in vivo; method in brief: as §2
Rattus norvegicus [47] = assay: Tested for distribution of radioactivity of tellurium-123 in heart of rat after 5 min of intravenous administration; type: ADME, organism-based; conditions: in vivo; method in brief: as §1

O=C(O)CCCCCCCCCCC[Te]CCC/C=C\I
Injected dose/g (Rattus norvegicus [1]): 0.84% | Injected dose/g (Rattus norvegicus [2]): 1.62% | Injected dose/g (Rattus norvegicus [3]): 0.09% | Injected dose/g (Rattus norvegicus [4]): 1.81% | Injected dose/g (Rattus norvegicus [5]): 13.41% | Injected dose/g (Rattus norvegicus [6]): 1.52% | Injected dose/g (Rattus norvegicus [7]): 2.45% | Injected dose/g (Rattus norvegicus [8]): 0.93% | Injected dose/g (Rattus norvegicus [9]): 0.68% | Injected dose/g (Rattus norvegicus [10]): 1.03% | Injected dose/g (Rattus norvegicus [11]): 1.46% | Injected dose/g (Rattus norvegicus [12]): 0.61% | Injected dose/g (Rattus norvegicus [13]): 5.32% | Injected dose/g (Rattus norvegicus [14]): 0.1% | Injected dose/g (Rattus norvegicus [15]): 1.85% | Injected dose/g (Rattus norvegicus [16]): 1.92% and 0.83% | Injected dose/g (Rattus norvegicus [17]): 5.53% | Injected dose/g (Rattus norvegicus [18]): 1% and 1.49% | Injected dose/g (Rattus norvegicus [19]): 0.32% and 0.25% | Injected dose/g (Rattus norvegicus [20]): 1.73% and 1.62% | Injected dose/g (Rattus norvegicus [21]): 1.01% | Injected dose/g (Rattus norvegicus [22]): 0.08% | Injected dose/g (Rattus norvegicus [23]): 0.92% | Injected dose/g (Rattus norvegicus [24]): 1.95% | Injected dose/g (Rattus norvegicus [25]): 1.03% | Injected dose/g (Rattus norvegicus [26]): 0.89% | Injected dose/g (Rattus norvegicus [27]): 1.46% and 1.54% | Injected dose/g (Rattus norvegicus [28]): 4.39% | Injected dose/g (Rattus norvegicus [29]): 0.76% | Injected dose/g (Rattus norvegicus [30]): 1.98% | Injected dose/g (Rattus norvegicus [31]): 7.78% and 8.26% | Injected dose/g (Rattus norvegicus [32]): 0.15% | Injected dose/g (Rattus norvegicus [33]): 0.65% | Injected dose/g (Rattus norvegicus [34]): 0.96% | Injected dose/g (Rattus norvegicus [35]): 0.81% | Injected dose/g (Rattus norvegicus [36]): 5.64% | Injected dose/g (Rattus norvegicus [37]): 1.02% | Injected dose/g (Rattus norvegicus [38]): 0.69% | Injected dose/g (Rattus norvegicus [39]): 4.49% | Injected dose/g (Rattus norvegicus [40]): 0.95% | Injected dose/g [41]: 1.15% | Injected dose/g (Rattus norvegicus [42]): 1.04% | Injected dose/g (Rattus norvegicus [43]): 0.09% | Injected dose/g (Rattus norvegicus [44]): 0.03% | Injected dose/g (Rattus norvegicus [45]): 0.91% | Injected dose/g (Rattus norvegicus [46]): 8.78% | Injected dose/g (Rattus norvegicus [47]): 2.09%
